# Screens as filed in PubChem.
# AF4-AF9 inh = blocks AF4 peptide binding to human AF9 | 350,000 tested, 0.47% active | AID 651704 | P42568 | AlphaScreen, biotin-AF4 peptide binding to FLAG-AF9 | inhibition, % at 10 µM;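 active means every replicate reaching a set inhibition limit, whatever the replicate mean, cut at about 25% in these data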;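 further: 0% = plate neutral control median and 100% = total signal loss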
# RAD54 branch = RAD54 (human) branch migration inhibition; Q92698; RAD54 Holliday junction branch migration, FAM/BHQ fluorescence; inhibition, % at 10.4 µM; 360,000 tested, 0.14% active; AID 602329;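 active means mean normalized replicate activity at least 40 and at least half of replicates scoring 40 or more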;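 further: 0% = median of neutral control wells and 100% = median of positive control wells; inhibitors cause a drop in the FAM fluorescence signal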
# GSIS activator = primary screen for activators of insulin secretion dependent on glucose, INS-1E cells, GLuc reporter luminescence | activation, % at 16.6 µM | INS-1E GLuc reporter insulin secretion, 2-3 h | 370,000 tested, 0.61% active | AID 743287;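 active means lowest replicate activation of at least 40%, so every replicate reaches that level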;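 further: 0% = median of neutral control wells and 100% = median of IBMX positive control wells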
# S100A4 MyoIIA = blocks human S100A4 binding to myosin IIA peptide. S100A4/TAMRA-MyoIIA peptide fluorescence polarization. inhibition, % at 10.7 µM. 360,000 tested, 0.14% active. AID 652163;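 active means mean inhibition of at least 70% across replicates, with every replicate also reaching that level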
# Target sequence (P26447 whole entry, looked up): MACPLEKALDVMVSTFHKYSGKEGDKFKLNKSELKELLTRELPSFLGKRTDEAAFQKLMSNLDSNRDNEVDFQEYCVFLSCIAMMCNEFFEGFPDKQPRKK
#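 System – human S100A4 monomer protein, biochemical binding assay · Buffer or medium – Calcium-containing HEPES buffer, pH 7.2 · Timing – 5 min between mix addition and reading · Also added – TAMRA-labelled myosin IIA heavy-chain peptide probe, 5 nM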
# RAD52 inh = inhibitors of human RAD52 DNA annealing. P43351. recombinant RAD52 DNA annealing, FRET fluorescence. inhibition, % at 18.7 µM. 360,000 tested, 0.46% active. AID 651710;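 active means every replicate showing at least 50% inhibition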
# Target sequence (P43351 whole entry, looked up): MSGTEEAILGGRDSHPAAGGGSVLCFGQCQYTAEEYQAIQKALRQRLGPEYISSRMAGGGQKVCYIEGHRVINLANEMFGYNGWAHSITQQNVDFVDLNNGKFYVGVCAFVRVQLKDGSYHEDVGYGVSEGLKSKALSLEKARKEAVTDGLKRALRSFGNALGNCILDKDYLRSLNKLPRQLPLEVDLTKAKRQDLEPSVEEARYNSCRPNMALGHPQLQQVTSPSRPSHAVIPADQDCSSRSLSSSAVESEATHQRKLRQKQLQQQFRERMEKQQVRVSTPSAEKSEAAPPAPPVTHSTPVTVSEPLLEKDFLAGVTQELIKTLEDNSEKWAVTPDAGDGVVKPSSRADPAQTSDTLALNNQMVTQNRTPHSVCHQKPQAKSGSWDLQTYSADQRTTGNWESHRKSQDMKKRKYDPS
# * = called active by the depositor; · = no result given; ! = not confirmed by another sample. A selection: hits, their analogues and other compounds. The true share with any hit is near 1.3%.
SMILES,AF4-AF9 inh,RAD54 branch,GSIS activator,S100A4 MyoIIA,RAD52 inh
COc1ccccc1C(=O)Nc1ccc2c(c1)C(=O)N(C)C[C@@H](OC)[C@@H](C)CN(CC1CC1)[C@H](C)CO2,-1,-2,-1,11,1
O=C(c1ccccn1)N1CC[C@@H]2[C@@H](CO)Nc3ccc(-c4cccc(F)c4)cc3[C@@H]21,·,-6,-6,·,·
COc1ccccc1CN1[C@@H](CO)[C@@H]2c3ccccc3N(C(=O)c3cccnc3)C[C@@H]21,44*,-2,5,6,7
O=C(Cc1ccncc1)NCC[C@@H]1CC[C@@H](NC(=O)C2CCOCC2)[C@@H](CO)O1,-1,-6,2,102*,-13
Cc1ccccc1/C=C\c1nc2ccccc2c(=O)n1Cc1ccccc1,·,·,-16,·,·
N=C(N)c1ccc(OCCCCCOc2ccc(C(=N)N)cc2)cc1,6,6,2,-6,16
O=C(OCn1ncc(Br)c(Br)c1=O)c1ccccc1Cl,·,6,115*,0,0
c1ccc(Cn2nnc3c(N4CCc5ccccc54)ncnc32)cc1,·,-4,86*,·,·
COc1cc2ccc(CC(=O)O)cc2cc1OC,-6,·,77*,-3,-12
CC(C)[C@H]1COCn2nncc2CC[C@H](C)C(=O)N1,-4,·,0,5,45
C[C@@H]1CN([C@@H](C)CO)C(=O)c2cc(C#CC3(O)CCCC3)cnc2O[C@H]1CN(C)C(=O)C1CCC1,-1,-5,-1,0,7
COc1cc(CN2C[C@@H]3N[C@H](C2)C3c2ccc(-c3cccc(OC)c3)cc2)cc(OC)c1 (some centres undefined),26*!,·,-13,-22,59*
COc1ccc2sc(N(CCN(C)C)C(=O)/C=C/c3cccs3)nc2c1,33*,·,-32,-3,12
COC(=O)c1ccncc1N,-3,·,0,1,-7
CC1Cc2ccccc2N1S(=O)(=O)c1cccc(C(=O)NCc2ccncc2)c1 (centres undefined),3,-17,-44,-2,-22
Cn1c(C(=O)NCCCN2CCN(c3ccccc3F)CC2)cc2c(=O)n(C)c3ccccc3c21,10,-13,-12,-2,-2
Cc1ccc2nc(-c3ccc(NC(=O)COC(=O)c4ccco4)cc3)sc2c1,·,·,91*,·,·
CN(Cc1ccccc1)c1ncnc(N)c1[N+](=O)[O-],0,·,44*,2,-5
O=C(NCCCCNC(=O)C(F)(F)F)C(F)(F)F,25*,·,24,3,-1
COc1ccc(NC(=O)c2ccccc2NC(=O)CN2CCCCCC2)cc1,28*,-9,8,1,-2
CO[C@H]1CN(C)C(=O)c2cc(NC(=O)c3cccc(F)c3)ccc2OC[C@H](C)N(C(C)=O)C[C@H]1C,·,·,0,·,·
CN(C)C(=O)C[C@@H]1CC[C@@H]2[C@H](COc3ccc(NC(=O)C4CC4)cc3C(=O)N2C)O1,-1,11,6,-19,-4
COc1ccc2[nH]c3c(NCCCN4CCCC4=O)ncnc3c2c1,·,23,48*,·,·
C=CCc1ccccc1Oc1cc(OC)nc(N)n1,1,-5,63*,-2,2
COc1ccc(C(=O)COC(=O)CSCc2c(C)noc2C)cc1OC,5,·,55*,2,-12
SMILES,AF4-AF9 inh,RAD54 branch,GSIS activator,S100A4 MyoIIA,RAD52 inh
COCC(=O)Nc1ccc2c(c1)[C@@H]1C[C@@H](CC(=O)NCc3cccnc3)O[C@@H](CO)[C@@H]1O2,-2,-7,14,13,-6
COc1ccc(S(=O)(=O)NC[C@H]2CC[C@H]3[C@H](CN3Cc3cc(F)ccc3F)O2)cc1,-1,·,·,7,66*
Oc1ccc(N=Nc2ccc3ccccc3c2)cc1,26*,-5,-10,-2,-5
CN(C)S(=O)(=O)c1cccc(-n2sc3ccccc3c2=O)c1,·,3,65*,3,-28
CO[C@H]1CN(C)C(=O)c2ccc(NC(=O)NC(C)C)cc2OC[C@H](C)N(Cc2ccccc2)C[C@@H]1C,-1,2,-8,-10,14
C/C=C/c1ccc([C@H]2[C@@H](CO)N(C(C)=O)[C@@H]2CNC(=O)c2ccccc2)cc1,2,-1,-1,-14,-67
Cc1nc(NC(=O)CSc2ccc(-c3nc4ccccc4[nH]3)cn2)sc1C,·,·,51*,·,·
C[C@@H]1CN([C@@H](C)CO)C(=O)c2cc(NC(=O)CCCN(C)C)ccc2O[C@H]1CN(C)Cc1ccc(Cl)c(Cl)c1,-3,19,23,1,27
CC1C(=NO)C(C)C(c2ccc(N(C)C)cc2)NC1c1ccc(N(C)C)cc1 (centres undefined),43*,4,-34,-11,-4
CCn1c(SCC(=O)N/N=C/c2ccc(OC)c(OC)c2)nc2ccccc21,·,4,84*,·,·
CC(C)Cc1nc2oc3c(NCc4cccnc4)ncnc3c2c2c1CCC2,·,-5,75*,1,-8
C[C@@H](O)C#Cc1cnc2c(c1)C(=O)N([C@@H](C)CO)C[C@H](C)[C@H](CN(C)Cc1ccccn1)O2,-3,-1,12,-2,5
CN(C)C(=O)c1cccc(-c2ccc([C@@H]3[C@@H](CO)N4C(=O)CN(C(=O)Cc5ccccc5)C[C@@H]34)cc2)c1,-2,·,-5,-1,-1
COc1ccc2c3c(n(C)c2c1)[C@H](CO)N(C(=O)C1CCCC1)CC31CCN(CC2CCCC2)CC1,5,·,-5,1,18
CC(C)NC(=O)C1(C)CCN1Cc1cccc(C#N)c1 (centres undefined),-2,8,43*,1,-9
CC(OC(=O)c1ccc(Cl)c(S(=O)(=O)Nc2ccc(F)cc2)c1)C(=O)NC(N)=O (centres undefined),40*,-11,-30,-1,-6
CCCN1[C@H](CO)[C@H](c2ccc(C3=CCCCC3)cc2)[C@@H]1CNS(C)(=O)=O,4,·,-1,80*,-21
Cn1c(=O)[nH]c(=O)c2c1nc(NC1CCCC1)n2Cc1ccccc1,3,9,46*,-12,-13
C[C@@H]1CN([C@H](C)CO)C(=O)c2cccc(NC(=O)c3ccncc3)c2O[C@H]1CN(C)S(=O)(=O)c1ccc(F)cc1,-3,-3,31,11,-3
CC1(C)Cc2c(cnn2-c2ccccc2)C(NC(=O)CCN2CCCC2=O)C1 (centres undefined),-1,-4,41*,-14,-5
O=C(CSc1nc2c(oc3ccccc32)c(=O)n1CC1CCCO1)NCc1ccccc1 (centres undefined),5,-15,-22,12,-11
CN(C)CCCN(C(=O)c1cc(Cl)sc1Cl)c1nc2cc3c(cc2s1)OCO3,28*,26,-41,-3,37
CCCn1c(SCC(=O)N2CCCC2=O)nc2ccccc2c1=O,-2,9,46*,5,0
COc1ccc2c3c([nH]c2c1)[C@H](CO)N(Cc1cc(F)ccc1F)CC31CCN(C(C)=O)CC1,0,·,3,·,·
Cc1ccccc1S(=O)(=O)NCC[C@@H]1CC[C@@H](NC(=O)C2CCOCC2)[C@@H](CO)O1,-2,10,9,1,6
COc1cc(O)c(C(CCN2CCCC2)c2ccc(N(C)C)cc2)c(OC)c1 (centres undefined),39*,-3,-8,19,-4
O=C([C@@H]1[C@@H](CO)[C@@H]2Cn3c(cccc3=O)[C@@H]2N1Cc1ccncc1)N1CCCCC1,-21,-5,19,8,-17
